ChEMBL document CHEMBL5120972, “Small-Molecule Inhibitors of the MLL1 CXXC Domain, an Epigenetic Reader of DNA Methylation” (ACS Med Chem Lett, 2022)

What was measured:
[1] = biological target: T1, Lysine-specific demethylase 2A (Homo sapiens, UniProt Q9Y2K7); assay: Inhibition of GST-tagged human KDM2A (562 to 618 residues) expressed in Escherichia coli BL21 cells incubated for 30 mins by fluorescence polarization assay
T1 sequence (Q9Y2K7 whole entry): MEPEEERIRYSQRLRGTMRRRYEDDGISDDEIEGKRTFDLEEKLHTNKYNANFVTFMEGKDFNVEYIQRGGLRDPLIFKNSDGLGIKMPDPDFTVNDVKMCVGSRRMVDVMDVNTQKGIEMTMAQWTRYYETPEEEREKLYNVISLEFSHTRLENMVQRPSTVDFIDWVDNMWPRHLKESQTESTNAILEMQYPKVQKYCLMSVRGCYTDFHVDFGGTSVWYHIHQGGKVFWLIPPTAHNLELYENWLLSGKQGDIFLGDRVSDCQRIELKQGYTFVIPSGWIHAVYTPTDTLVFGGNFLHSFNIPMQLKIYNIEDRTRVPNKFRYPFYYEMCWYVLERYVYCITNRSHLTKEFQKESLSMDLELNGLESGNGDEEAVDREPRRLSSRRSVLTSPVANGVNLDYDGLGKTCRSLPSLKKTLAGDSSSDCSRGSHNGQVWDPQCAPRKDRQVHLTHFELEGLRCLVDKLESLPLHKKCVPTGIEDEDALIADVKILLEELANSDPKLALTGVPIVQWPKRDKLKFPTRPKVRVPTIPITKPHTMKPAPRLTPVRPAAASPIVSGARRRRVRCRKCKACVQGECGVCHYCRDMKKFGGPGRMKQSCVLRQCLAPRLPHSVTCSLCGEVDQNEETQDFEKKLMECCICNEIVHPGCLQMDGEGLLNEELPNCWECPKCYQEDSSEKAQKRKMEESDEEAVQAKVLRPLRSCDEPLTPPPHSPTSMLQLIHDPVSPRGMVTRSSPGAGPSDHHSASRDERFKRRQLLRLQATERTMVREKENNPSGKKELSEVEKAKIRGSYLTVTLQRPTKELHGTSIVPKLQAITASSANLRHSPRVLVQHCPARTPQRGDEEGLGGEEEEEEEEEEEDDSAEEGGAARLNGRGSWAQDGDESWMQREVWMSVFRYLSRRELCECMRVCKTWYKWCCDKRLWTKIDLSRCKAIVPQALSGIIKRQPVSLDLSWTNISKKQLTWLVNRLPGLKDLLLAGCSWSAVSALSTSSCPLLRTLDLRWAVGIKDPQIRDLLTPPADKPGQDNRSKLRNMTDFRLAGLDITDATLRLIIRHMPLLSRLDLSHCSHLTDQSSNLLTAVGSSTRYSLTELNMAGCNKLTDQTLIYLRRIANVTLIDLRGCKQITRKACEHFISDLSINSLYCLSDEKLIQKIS
Summary of the method: (§1)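 Competition fluorescence polarization assay. CXXC domain protein is held at 2× its own KD. All domains are expressed and purified by the same method. Standard deviations come from three separate measurements.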

[2] = biological target: T2, CXXC-type zinc finger protein 4 (Homo sapiens, UniProt Q9H2H0); assay: Inhibition of GST-tagged human IDAX (130 to 181 residues) expressed in Escherichia coli BL21 cells incubated for 30 mins by fluorescence polarization assay; summary of the method: as §1
T2 sequence (Q9H2H0 whole entry): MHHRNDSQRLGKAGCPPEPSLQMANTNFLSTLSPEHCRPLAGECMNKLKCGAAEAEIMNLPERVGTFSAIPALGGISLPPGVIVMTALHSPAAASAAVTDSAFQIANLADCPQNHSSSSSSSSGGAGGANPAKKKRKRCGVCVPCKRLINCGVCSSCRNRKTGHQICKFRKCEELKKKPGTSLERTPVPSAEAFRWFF

[3] = biological target: Methylcytosine dioxygenase TET3 (Homo sapiens, UniProt O43151); assay: Inhibition of GST-tagged human TET3 ([…] residues) expressed in Escherichia coli BL21 cell incubated for 30 mins by fluorescence polarization assay; summary of the method: as §1
[4] = biological target: Methylcytosine dioxygenase TET1 (Homo sapiens, UniProt Q8NFU7); assay: Inhibition of GST-tagged human TET1 (583 to 633 residues) expressed in Escherichia coli BL21 cells incubated for 30 mins by fluorescence polarization assay; summary of the method: as §1
Methylcytosine dioxygenase TET1, sequence (Q8NFU7 whole entry, the tested form may be a part): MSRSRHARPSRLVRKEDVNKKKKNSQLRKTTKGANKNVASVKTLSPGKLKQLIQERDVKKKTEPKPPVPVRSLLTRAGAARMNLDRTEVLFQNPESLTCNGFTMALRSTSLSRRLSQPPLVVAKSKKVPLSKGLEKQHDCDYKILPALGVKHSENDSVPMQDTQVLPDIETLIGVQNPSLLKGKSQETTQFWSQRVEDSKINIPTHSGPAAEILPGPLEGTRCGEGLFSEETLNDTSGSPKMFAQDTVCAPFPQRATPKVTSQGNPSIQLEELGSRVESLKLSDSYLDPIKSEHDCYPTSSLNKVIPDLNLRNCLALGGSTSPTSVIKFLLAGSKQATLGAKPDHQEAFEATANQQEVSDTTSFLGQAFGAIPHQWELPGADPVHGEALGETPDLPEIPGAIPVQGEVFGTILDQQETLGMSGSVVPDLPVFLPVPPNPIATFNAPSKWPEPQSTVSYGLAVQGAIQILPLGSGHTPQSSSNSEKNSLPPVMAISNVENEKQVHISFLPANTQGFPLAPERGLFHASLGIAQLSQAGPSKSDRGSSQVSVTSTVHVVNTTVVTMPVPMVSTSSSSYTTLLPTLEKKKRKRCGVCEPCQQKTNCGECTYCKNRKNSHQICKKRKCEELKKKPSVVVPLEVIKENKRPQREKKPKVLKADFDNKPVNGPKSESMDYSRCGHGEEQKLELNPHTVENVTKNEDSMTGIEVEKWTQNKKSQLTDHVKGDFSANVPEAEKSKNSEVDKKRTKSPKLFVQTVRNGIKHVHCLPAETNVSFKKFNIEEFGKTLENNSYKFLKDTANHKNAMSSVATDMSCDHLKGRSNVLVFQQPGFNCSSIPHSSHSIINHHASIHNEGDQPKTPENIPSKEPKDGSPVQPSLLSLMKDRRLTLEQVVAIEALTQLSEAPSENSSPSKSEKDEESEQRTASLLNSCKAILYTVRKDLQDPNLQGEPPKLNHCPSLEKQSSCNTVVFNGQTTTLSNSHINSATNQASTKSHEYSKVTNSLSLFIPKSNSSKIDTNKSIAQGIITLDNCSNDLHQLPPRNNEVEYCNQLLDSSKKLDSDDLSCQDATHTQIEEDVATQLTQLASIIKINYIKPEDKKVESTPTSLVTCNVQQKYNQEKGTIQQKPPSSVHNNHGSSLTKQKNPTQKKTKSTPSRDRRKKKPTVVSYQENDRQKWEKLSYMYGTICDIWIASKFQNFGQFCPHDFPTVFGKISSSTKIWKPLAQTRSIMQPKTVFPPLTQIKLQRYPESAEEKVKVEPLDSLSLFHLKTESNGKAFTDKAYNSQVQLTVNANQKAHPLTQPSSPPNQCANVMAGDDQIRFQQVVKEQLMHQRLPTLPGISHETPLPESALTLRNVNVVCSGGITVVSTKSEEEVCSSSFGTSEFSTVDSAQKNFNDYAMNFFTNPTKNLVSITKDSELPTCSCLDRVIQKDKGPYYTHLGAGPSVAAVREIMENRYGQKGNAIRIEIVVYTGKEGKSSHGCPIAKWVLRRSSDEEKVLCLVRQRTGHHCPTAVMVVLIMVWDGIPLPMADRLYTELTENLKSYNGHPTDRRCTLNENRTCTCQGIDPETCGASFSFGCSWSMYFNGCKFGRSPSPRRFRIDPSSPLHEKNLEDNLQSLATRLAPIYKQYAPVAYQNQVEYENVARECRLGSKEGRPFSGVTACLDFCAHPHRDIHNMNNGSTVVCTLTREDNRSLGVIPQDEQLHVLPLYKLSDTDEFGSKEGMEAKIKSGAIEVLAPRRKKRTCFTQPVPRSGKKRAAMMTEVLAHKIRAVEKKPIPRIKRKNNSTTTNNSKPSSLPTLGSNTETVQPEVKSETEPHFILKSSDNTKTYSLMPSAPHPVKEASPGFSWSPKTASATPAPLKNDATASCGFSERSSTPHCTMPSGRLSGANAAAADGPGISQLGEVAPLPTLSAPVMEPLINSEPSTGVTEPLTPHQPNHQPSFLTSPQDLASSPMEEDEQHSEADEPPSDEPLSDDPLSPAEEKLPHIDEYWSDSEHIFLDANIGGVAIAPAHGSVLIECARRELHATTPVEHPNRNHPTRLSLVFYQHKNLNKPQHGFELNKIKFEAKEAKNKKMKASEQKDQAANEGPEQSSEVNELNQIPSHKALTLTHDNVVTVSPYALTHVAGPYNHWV

Methylcytosine dioxygenase TET3, sequence (O43151 whole entry, the tested form may be a part): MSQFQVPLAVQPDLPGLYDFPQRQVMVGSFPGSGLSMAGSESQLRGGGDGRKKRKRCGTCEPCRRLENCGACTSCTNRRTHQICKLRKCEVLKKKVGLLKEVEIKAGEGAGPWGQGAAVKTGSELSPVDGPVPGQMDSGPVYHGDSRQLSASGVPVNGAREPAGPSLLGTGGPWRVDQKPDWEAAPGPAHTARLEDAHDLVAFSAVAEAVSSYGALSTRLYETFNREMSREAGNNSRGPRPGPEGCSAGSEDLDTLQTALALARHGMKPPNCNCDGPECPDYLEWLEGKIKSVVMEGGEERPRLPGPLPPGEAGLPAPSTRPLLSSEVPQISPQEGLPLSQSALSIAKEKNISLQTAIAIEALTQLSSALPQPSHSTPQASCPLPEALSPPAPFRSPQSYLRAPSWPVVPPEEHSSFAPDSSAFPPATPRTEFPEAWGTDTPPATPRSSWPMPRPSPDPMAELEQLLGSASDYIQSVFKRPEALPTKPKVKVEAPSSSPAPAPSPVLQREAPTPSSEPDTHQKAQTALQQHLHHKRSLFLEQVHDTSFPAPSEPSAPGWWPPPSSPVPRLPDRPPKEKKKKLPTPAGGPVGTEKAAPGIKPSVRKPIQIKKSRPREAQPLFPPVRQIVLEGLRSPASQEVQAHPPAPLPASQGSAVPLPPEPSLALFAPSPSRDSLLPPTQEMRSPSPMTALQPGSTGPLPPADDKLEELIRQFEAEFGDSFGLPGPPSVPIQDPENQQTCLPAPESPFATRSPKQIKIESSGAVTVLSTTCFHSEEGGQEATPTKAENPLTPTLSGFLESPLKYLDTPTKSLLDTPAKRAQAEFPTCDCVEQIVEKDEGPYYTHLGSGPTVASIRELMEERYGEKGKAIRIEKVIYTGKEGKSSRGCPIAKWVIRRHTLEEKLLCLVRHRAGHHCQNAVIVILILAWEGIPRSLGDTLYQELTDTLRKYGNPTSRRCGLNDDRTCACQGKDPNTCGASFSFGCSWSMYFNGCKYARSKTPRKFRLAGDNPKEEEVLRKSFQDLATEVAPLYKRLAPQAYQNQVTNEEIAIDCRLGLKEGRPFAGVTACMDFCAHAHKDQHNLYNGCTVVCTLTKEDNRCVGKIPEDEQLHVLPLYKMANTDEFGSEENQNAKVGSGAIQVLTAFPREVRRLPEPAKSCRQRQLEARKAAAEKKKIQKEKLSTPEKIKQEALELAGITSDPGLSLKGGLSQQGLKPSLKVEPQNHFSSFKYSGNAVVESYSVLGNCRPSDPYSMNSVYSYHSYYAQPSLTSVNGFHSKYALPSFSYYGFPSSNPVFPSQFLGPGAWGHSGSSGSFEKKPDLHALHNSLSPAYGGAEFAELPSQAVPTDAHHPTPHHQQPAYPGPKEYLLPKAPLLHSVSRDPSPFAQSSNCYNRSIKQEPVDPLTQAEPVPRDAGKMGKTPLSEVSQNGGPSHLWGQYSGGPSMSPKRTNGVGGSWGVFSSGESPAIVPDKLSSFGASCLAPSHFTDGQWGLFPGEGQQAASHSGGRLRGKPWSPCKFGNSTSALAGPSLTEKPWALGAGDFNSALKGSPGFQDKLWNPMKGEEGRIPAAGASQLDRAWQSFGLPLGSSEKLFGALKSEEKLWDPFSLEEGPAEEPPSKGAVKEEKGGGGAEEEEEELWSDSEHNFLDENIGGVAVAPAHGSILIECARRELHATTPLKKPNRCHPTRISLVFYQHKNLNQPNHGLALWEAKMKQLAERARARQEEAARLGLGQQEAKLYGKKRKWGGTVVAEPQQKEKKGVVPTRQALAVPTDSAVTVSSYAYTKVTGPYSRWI

SMILES | IC50 [1] [µM] | IC50 [2] [µM] | IC50 [3] [µM] | IC50 [4] [µM]
C=CC(=O)N1CCC(C(=O)NS(=O)(=O)c2ccccc2)(c2ccccc2)CC1 | 30 | 23 | 33 | 107
C=CC(=O)N1CCC(c2ccccc2)(c2nnn[nH]2)CC1 | 4.4 | 2.4 | 5.5 | 11
C=CC(=O)N1CCC(C(=O)O)(c2ccc(OCC)cc2)CC1 | 4.2 | 1.2 | 5.8 | 6.3
C=CC(=O)N1CCC(C(=O)O)(c2ccccc2)CC1 | 3.9 | 4 | 5.1 | 11.3
C=CC(=O)N1CCC(c2ccc(OCC)cc2)(c2nnn[nH]2)CC1 | 36 | 8.9 | 21 | 24
C=CC(=O)N1CCC(c2ccc(OC)cc2)(c2nnn[nH]2)CC1 | 16.4 | 8.3 | 15.5 | 31
C=CC(=O)N1CCC(C(=O)O)(c2ccc(Cl)cc2)CC1 | 33 | 33 | 48 | 166
C=CC(=O)N1CCC(C(=O)O)(c2ccc(OC)cc2)CC1 | 30 | 35 | 30 | 81
C=CC(=O)N1CCC(c2cccc(OCC)c2)(c2nnn[nH]2)CC1 | 7.4 | 2.2 | 7 | 10.7
